Assay results as given in PubChem BioAssay AID504543 (Southern Research Specialized Biocontainment Screening …, 2011).
The source made the active and inactive calls.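 How the source made its calls: active means phage lysis blocked by at least 50% at any tested concentration; inactive means the rest.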

Tests used:
[1] = system: E. coli UTI89 K1F phage lysis inhibition, OD600 3 h; test: protection of UTI89 from K1F lysis – strain UTI89, C7 control, set 2, capsule biogenesis inhibitor project, dose response (AID 504543); details: for CC50: measured here: cytotoxicity
In short: (§1)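 System: Escherichia coli UTI89 (K1 capsule) plus phage-resistant kpsM mutant; Medium: LB broth, overnight cultures diluted 1:100; Timing: 1.25 h compound pre-incubation at 37 °C, 3 h phage exposure; Signal: OD600 absorbance; Control set: phage-resistant kpsM mutant and 1% DMSO vehicle wells.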

[2] = as above; details: E. coli UTI89 K1F phage lysis inhibition, OD600 3 h; at 300 µM (top of the series)
In short: as §1

O=C1c2c(O)ccc(O)c2C(=O)c2c(NCCNCCO)ccc(NCCNCCO)c21
IC50 [1]: 201 µM
CC50 [1]: > 300 µM

CCN(CC)c1ccc2c(-c3ccc(S(=O)(=O)O)cc3S(=O)(=O)O)c3ccc(=[N+](CC)CC)cc-3oc2c1
inhibition of phage lysis [2]: -8.77% (inactive)
CC50 [1]: < 2.35 µM

NC(N)=N/N=C/c1ccc(OCc2ccccc2)cc1
inhibition of phage lysis [2]: -28.3% (inactive)
CC50 [1]: 9.38 µM

N=C(N)SCCc1cccc(CCSC(=N)N)c1
IC50 [1]: 135 µM
CC50 [1]: 181 µM

O=C(Nc1cccc(C2=NCCN2)c1)Nc1cccc(C2=NCCN2)c1
inhibition of phage lysis [2]: 14.2% (inactive)
CC50 [1]: 69.1 µM

COc1ccc(-c2cc(C(=O)O)c3ccccc3n2)cc1
inhibition of phage lysis [2]: 1.1% (inactive)
CC50 [1]: 112 µM

COc1cc(/C=N/N=C(N)N)ccc1OCc1ccccc1Cl
inhibition of phage lysis [2]: -29.8% (inactive)
CC50 [1]: 11.4 µM

Cc1cccc(-c2cc(C(=O)O)c3ccccc3n2)c1
inhibition of phage lysis [2]: -1.53% (inactive)
CC50 [1]: 138 µM
